This is an account of results in ChEMBL document CHEMBL4251567 (Eur J Med Chem, 2018).

The target in one assay is Histone deacetylase. Put plainly: Inhibition of HDAC in human HeLa-S3 cell lysates preincubated for 15 mins followed by HDAC-Glo substrate addition measured after 35 mins by fluorimetric method. It counts as protein assay.
The target in assay [1] is T1, Histone deacetylase (Homo sapiens) (UniProt Q13547+O15379+Q9UBN7+Q92769+Q9UQL6+Q8WUI4+Q9BY41+Q96DB2+P56524+Q9UKV0+Q969S8). Put plainly: Inhibition of HDAC in human HeLa-S3 cell lysates assessed as residual activity at 1 x 10^-5 M preincubated for 15 mins followed by HDAC-Glo substrate addition measured after 35 mins by […] relative to control. The class given is protein assay. Put shortly: (§1)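 Lysate (1 μg total protein) in HDAC-Glo buffer was preincubated with inhibitor in DMSO for 15 min at room temperature. HDAC-Glo substrate/developer reagent was added and luminescence read after 35 min. Concentrations are final. Signal corrected for a no-lysate blank; % of DMSO control.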

Assay [2] concerns the target T1, Histone deacetylase (Homo sapiens). Put plainly: Inhibition of HDAC in human HeLa-S3 cell lysates assessed as residual activity at 5 x 10^-6 M preincubated for 15 mins followed by HDAC-Glo substrate addition measured after 35 mins by fluorimetric method relative to control. The class given is protein assay. The method, boiled down:
as §1

The target is the same in assay [3]. Description: Inhibition of HDAC in human HeLa-S3 cell lysates assessed as residual activity at 2.5 x 10^-6 M preincubated for 15 mins followed by HDAC-Glo substrate addition measured after 35 mins by […] relative to control. It counts as protein assay. Put shortly:
as §1

Assay [4] has the same target. Description: Inhibition of HDAC in human HeLa-S3 cell lysates assessed as residual activity at 1.25 x 10^-6 M preincubated for 15 mins followed by HDAC-Glo substrate addition measured after 35 mins by […] relative to control. The class given is protein assay. The method, boiled down:
as §1

Assay [5] has the same target. Put plainly: Inhibition of HDAC in human HeLa-S3 cell lysates assessed as residual activity at 6.25 x 10^-6 M preincubated for 15 mins followed by HDAC-Glo substrate addition measured after 35 mins by […] relative to control. It counts as protein assay.
Assay [6] concerns the target Histone deacetylase 1 (Homo sapiens) (UniProt Q13547). Description: Inhibition of HDAC1 in human HeLa-S3 cell lysates assessed as remaining activity at […] preincubated for 15 mins followed by HDAC-Glo substrate addition measured after 30 to 40 mins by […] relative to control.
Assay [7] has as its target Histone deacetylase 2 (Homo sapiens) (UniProt Q92769). Put plainly: Inhibition of HDAC2 in human HeLa-S3 cell lysates assessed as remaining activity at […] preincubated for 15 mins followed by HDAC-Glo substrate addition measured after 30 to 40 mins by […] relative to control.
In assay [8] the target is Histone deacetylase 3 (Homo sapiens) (UniProt O15379). Put plainly: Inhibition of HDAC3 in human HeLa-S3 cell lysates assessed as remaining activity at […] preincubated for 15 mins followed by HDAC-Glo substrate addition measured after 30 to 40 mins by […] relative to control.
Sequence of Histone deacetylase 3 (Homo sapiens) (O15379 whole entry): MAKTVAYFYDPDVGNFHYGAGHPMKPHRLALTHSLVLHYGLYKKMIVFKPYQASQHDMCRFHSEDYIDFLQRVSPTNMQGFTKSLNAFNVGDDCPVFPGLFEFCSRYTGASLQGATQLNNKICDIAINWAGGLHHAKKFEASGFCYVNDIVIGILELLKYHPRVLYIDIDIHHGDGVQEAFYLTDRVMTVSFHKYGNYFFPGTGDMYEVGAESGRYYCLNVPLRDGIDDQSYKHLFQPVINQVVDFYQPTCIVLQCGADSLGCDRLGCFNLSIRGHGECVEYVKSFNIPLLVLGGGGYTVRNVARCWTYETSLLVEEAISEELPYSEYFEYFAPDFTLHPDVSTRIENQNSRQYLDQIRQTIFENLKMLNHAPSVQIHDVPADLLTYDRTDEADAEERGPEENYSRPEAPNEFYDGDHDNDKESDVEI
The target in assay [9] is T2, Protein deacetylase HDAC6 (Homo sapiens) (UniProt Q9UBN7).
T2 sequence (whole entry): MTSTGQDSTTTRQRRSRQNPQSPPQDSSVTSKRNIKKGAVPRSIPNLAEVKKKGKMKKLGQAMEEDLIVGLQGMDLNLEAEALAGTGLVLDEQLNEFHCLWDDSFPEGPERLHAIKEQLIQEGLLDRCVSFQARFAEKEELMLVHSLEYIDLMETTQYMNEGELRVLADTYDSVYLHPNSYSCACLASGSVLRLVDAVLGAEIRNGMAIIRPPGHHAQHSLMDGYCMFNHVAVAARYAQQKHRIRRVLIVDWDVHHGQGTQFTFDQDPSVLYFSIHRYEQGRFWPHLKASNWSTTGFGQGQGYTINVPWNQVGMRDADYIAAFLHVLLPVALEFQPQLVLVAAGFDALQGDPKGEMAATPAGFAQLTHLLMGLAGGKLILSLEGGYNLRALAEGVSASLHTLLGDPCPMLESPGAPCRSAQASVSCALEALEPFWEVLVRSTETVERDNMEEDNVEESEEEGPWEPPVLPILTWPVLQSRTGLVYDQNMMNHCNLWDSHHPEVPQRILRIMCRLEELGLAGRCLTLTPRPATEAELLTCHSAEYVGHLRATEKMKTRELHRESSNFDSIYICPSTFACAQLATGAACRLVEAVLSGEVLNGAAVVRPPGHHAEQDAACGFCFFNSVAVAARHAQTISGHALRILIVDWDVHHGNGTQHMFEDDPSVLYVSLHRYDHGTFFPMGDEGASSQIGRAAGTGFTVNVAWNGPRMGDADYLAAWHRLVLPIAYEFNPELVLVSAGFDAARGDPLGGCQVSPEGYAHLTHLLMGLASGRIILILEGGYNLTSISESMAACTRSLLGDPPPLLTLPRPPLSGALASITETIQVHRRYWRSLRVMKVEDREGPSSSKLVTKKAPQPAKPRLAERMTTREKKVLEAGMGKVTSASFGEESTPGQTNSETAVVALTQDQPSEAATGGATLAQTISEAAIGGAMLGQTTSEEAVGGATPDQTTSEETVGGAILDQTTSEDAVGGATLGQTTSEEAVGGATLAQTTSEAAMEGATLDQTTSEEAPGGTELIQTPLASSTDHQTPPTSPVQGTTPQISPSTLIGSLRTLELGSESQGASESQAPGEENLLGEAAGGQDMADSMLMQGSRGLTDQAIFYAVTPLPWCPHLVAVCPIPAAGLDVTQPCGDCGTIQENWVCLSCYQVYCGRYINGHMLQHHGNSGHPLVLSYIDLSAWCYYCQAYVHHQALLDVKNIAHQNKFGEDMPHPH
Description: Inhibition of HDAC6 in human HeLa-S3 cell lysates assessed as remaining activity at […] preincubated for 15 mins followed by HDAC-Glo substrate addition measured after 30 to 40 mins by […] relative to control.

Assay [10] relates to U-937. Put plainly: Cytotoxicity against human U937 cells assessed as decrease in cell viability after 44 hrs by MTT assay. It counts as functional, cell-based. Particulars: u-937. (In general: Tetrazolium assays rely on reduction of a dye to a coloured formazan, in cell work by metabolically active cells.)
The subject of assay [11] is U-937. Description: Cytotoxicity against human U937 cells assessed as cell viability at 6.4 x 10^-5 M after 44 hrs by MTT assay relative to control. It counts as functional. Particulars: U-937, 44 h, read-out: Activity.
For assay [12], the system named is U-937. Description: Cytotoxicity against human U937 cells assessed as cell viability at 3.2 x 10^-5 M after 44 hrs by MTT assay relative to control. Particulars: U-937, 44 h, read-out: Activity. It counts as functional.
In assay [13] the test system is U-937. Description: Cytotoxicity against human U937 cells assessed as cell viability at 1.6 x 10^-5 M after 44 hrs by MTT assay relative to control. The class given is functional. Particulars: U-937, 44 h, read-out: Activity.
Assay [14] has as its system U-937. Put plainly: Cytotoxicity against human U937 cells assessed as cell viability at 8 x 10^-6 M after 44 hrs by MTT assay relative to control. It counts as functional. Particulars: U-937, 44 h, read-out: Activity.
Assay [15] deals with U-937. Put plainly: Cytotoxicity against human U937 cells assessed as cell viability at 4 x 10^-6 M after 44 hrs by MTT assay relative to control. The class given is functional. Particulars: U-937, 44 h, read-out: Activity.
Assay [16] concerns U-937. Description: Cytotoxicity against human U937 cells assessed as cell viability at 2 x 10^-6 M after 44 hrs by MTT assay relative to control. The class given is functional. Particulars: U-937, 44 h, read-out: Activity.
The test system of assay [17] is Jurkat. Put plainly: Cytotoxicity against human Jurkat cells assessed as cell viability at 1 uM after 44 hrs by MTT assay relative to control. Particulars: read-out: Activity. The class given is functional.
Assay [18] concerns Jurkat. Description: Cytotoxicity against human Jurkat cells assessed as cell viability at 10 uM after 44 hrs by MTT assay relative to control. It counts as functional. Particulars: read-out: Activity.

By IC50 is commonly meant the midpoint of a concentration-inhibition curve. In general, pEC50 refers to the negative decadic logarithm of the EC50, by convention in mol/L.

pEC50: −log10 of the molar value.

Sequence of Histone deacetylase 2 (Homo sapiens) (Q92769 whole entry): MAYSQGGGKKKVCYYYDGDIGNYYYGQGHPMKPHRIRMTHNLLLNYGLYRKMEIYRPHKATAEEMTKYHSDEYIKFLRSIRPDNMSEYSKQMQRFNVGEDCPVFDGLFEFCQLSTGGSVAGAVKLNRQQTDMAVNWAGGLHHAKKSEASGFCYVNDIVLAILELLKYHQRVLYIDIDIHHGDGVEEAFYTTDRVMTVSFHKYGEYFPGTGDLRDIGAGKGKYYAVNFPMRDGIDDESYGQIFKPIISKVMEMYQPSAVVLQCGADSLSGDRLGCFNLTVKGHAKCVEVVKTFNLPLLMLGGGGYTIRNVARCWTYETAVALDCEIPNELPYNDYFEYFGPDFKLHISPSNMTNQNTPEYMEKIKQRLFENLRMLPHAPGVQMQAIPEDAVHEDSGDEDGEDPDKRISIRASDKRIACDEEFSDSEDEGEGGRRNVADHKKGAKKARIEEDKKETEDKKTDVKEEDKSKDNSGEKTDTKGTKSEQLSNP
Sequence of Histone deacetylase 1 (Homo sapiens) (Q13547 whole entry): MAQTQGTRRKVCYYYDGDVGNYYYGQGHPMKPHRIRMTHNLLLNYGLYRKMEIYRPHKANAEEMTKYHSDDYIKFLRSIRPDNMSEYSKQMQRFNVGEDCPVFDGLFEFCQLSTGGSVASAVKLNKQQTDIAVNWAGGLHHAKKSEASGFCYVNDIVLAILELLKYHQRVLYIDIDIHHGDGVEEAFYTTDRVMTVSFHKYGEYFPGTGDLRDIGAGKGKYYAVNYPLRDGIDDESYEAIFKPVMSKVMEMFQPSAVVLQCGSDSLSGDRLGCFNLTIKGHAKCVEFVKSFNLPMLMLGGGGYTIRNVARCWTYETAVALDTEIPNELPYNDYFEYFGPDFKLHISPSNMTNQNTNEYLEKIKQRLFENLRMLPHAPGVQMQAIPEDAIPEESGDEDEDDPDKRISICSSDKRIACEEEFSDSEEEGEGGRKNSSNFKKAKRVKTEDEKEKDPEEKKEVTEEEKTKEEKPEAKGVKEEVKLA

As for `CC(CCCC(=O)Nc1ccccc1)CCC(=O)NO` (centres undefined), on Histone deacetylase, the IC50 came out at 3.3 µM. Besides, the Activity in assay [1] is 17%; in [2], 38%; in [3], 60%; in assay [4] it was 79%; in assay [5], 91%; in assay [6], 75%. In addition, the Activity in [7] was found to be 90%; in assay [8] it was 78%; in [9] it was 26%.
As to `CCCCC(CCCC(=O)Nc1ccccc1)CCC(=O)NO` (centres undefined), in the assay on U-937 [10], the pEC50 was 4.47. For the same compound, in the assay with U-937 [11], the viability at 64 µM was found to be 24%. For the same compound, the viability at 32 µM in the assay on U-937 [12] came to 54%. Moreover, in the assay with U-937 [13], the viability at 16 µM came to 80%. Moreover, in the assay with U-937 [14], the viability at 8 µM amounted to 87%. In addition, in the assay on U-937 [15], the viability at 4 µM is 100%. Also, the viability at 2 µM in the assay with U-937 [16] turned out to be 100%. The viability at 1 µM with Jurkat [17] is 98%. The viability at 10 µM in the assay with Jurkat [18] was 62%.
